Assay results from ChEMBL document CHEMBL1131003, “Nonsymmetric P2/P2' cyclic urea HIV protease inhibitors. Structure-activity relationship, bioavailability, and resistance profile of monoindazole-substituted P2 analogues” (J Med Chem, 1998).

Columns and labels:
[1] = test system: MT2; test: Antiviral potency evaluated by measuring accumulation of viral RNA transcripts 3 days after infection of MT-2 cells with HIV-1 RF; format: functional; conditions: Homo sapiens, MT2, 72 h
[2] = molecular target: Human immunodeficiency virus type 1 protease (Human immunodeficiency virus 1, UniProt Q72874); test: Inhibitory activity against HIV protease
In short: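 Ki for HIV protease, measured by cleavage of a fluorescent substrate with HPLC analysis, following the earlier method.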

[3] = molecular target: Human immunodeficiency virus type 1 protease (Human immunodeficiency virus 1) (UniProt Q72874); test: Antiviral activity against ritonavir virus (HIV-1 mutated at 46I/63P/71V/82F/84V and resistant to ritonavir); format: functional
In short: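 Mutant HIV-1 viruses carrying protease substitutions seen in ritonavir- or indinavir-treated patient isolates; the ritonavir virus carries 46I/63P/71V/82F/84V. IC90 read from a viral p24 readout, following the earlier method.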

[4] = molecular target: Human immunodeficiency virus type 1 protease (Human immunodeficiency virus 1) (UniProt Q72874); test: Antiviral activity against mutant virus HIV-1 mutant (84V) strain; format: functional
In short: (§1)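 I84V single and I84V/V82F double mutant HIV-1, both from in vitro selection under a cyclic urea inhibitor. IC90 measured by yield reduction assay.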

[5] = molecular target: Human immunodeficiency virus type 1 protease (Human immunodeficiency virus 1) (UniProt Q72874); test: Antiviral activity against mutant virus HIV-1 mutant (84V/82F) strain; format: functional; in short: as §1

Structure (SMILES): NC(=O)c1cccc(CN2C(=O)N(Cc3cccc(C(N)=O)c3)[C@H](Cc3ccccc3)[C@H](O)[C@@H](O)[C@H]2Cc2ccccc2)c1
- IC90 [1]: 709 nM

Structure (SMILES): Nc1ccc(CN2C(=O)N(Cc3ccc4[nH]ncc4c3)[C@H](Cc3ccccc3)[C@H](O)[C@@H](O)[C@H]2Cc2ccccc2)cc1-n1cccn1
- Ki [2]: 0.045 nM
- IC90 [1]: 6 nM
- IC90 mutant/IC90 WT [3]: 70
- IC90 mutant/IC90 WT [4]: 3.3
- IC90 mutant/IC90 WT [5]: 50

Structure (SMILES): O=C1N(Cc2cccc(NCc3nc4ccccc4s3)c2)[C@H](Cc2ccccc2)[C@H](O)[C@@H](O)[C@@H](Cc2ccccc2)N1Cc1ccc2[nH]ncc2c1
- Ki [2]: 0.059 nM
- IC90 [1]: 5 nM
- IC90 mutant/IC90 WT [3]: 25
- IC90 mutant/IC90 WT [4]: 3.3
- IC90 mutant/IC90 WT [5]: 20

Structure (SMILES): O=C(O)c1cccc(CN2C(=O)N(Cc3ccc4[nH]ncc4c3)[C@H](Cc3ccccc3)[C@H](O)[C@@H](O)[C@H]2Cc2ccccc2)c1
- Ki [2]: 0.049 nM
- IC90 [1]: 750 nM

Structure (SMILES): O=C(Cn1cccn1)c1cccc(CN2C(=O)N(Cc3ccc4[nH]ncc4c3)[C@H](Cc3ccccc3)[C@H](O)[C@@H](O)[C@H]2Cc2ccccc2)c1
- Ki [2]: 0.063 nM
- IC90 [1]: 15 nM

Structure (SMILES): O=C1N[C@H](Cc2ccccc2)[C@H](O)[C@@H](O)[C@@H](Cc2ccccc2)N1Cc1ccc2[nH]ncc2c1
- IC90 [1]: 550 nM

Structure (SMILES): O=C1N(Cc2cccc(Cn3cccn3)c2)[C@H](Cc2ccccc2)[C@H](O)[C@@H](O)[C@@H](Cc2ccccc2)N1Cc1ccc2[nH]ncc2c1
- Ki [2]: 0.17 nM
- IC90 [1]: 46 nM

Structure (SMILES): Nc1ccc(CN2C(=O)N(Cc3ccc4[nH]ncc4c3)[C@H](Cc3ccccc3)[C@H](O)[C@@H](O)[C@H]2Cc2ccccc2)cc1F
- Ki [2]: 0.036 nM
- IC90 [1]: 7 nM

Structure (SMILES): NC(=O)c1cc(CN2C(=O)N(Cc3ccc4[nH]ncc4c3)[C@H](Cc3ccccc3)[C@H](O)[C@@H](O)[C@H]2Cc2ccccc2)ccc1F
- Ki [2]: 0.018 nM
- IC90 [1]: 14 nM

Structure (SMILES): O=C(Cn1nccn1)c1cccc(CN2C(=O)N(Cc3ccc4[nH]ncc4c3)[C@H](Cc3ccccc3)[C@H](O)[C@@H](O)[C@H]2Cc2ccccc2)c1
- Ki [2]: 0.046 nM
- IC90 [1]: 15 nM

Structure (SMILES): O=C1N(Cc2ccc3[nH]ncc3c2)[C@H](Cc2ccccc2)[C@H](O)[C@@H](O)[C@@H](Cc2ccccc2)N1Cc1ccc2[nH]ncc2c1
- IC90 [1]: 7 nM

Structure (SMILES): O=C1N(Cc2ccc(F)c(NCc3nc4ccccc4[nH]3)c2)[C@H](Cc2ccccc2)[C@H](O)[C@@H](O)[C@@H](Cc2ccccc2)N1Cc1ccc2[nH]ncc2c1
- Ki [2]: 0.028 nM
- IC90 [1]: 30 nM

Structure (SMILES): N=C(NO)c1cccc(CN2C(=O)N(Cc3cccc(/C(N)=N/O)c3)[C@H](Cc3ccccc3)[C@H](O)[C@@H](O)[C@H]2Cc2ccccc2)c1
- Ki [2]: < 0.01 nM
- IC90 [1]: 300 nM
- IC90 mutant/IC90 WT [4]: 1
- IC90 mutant/IC90 WT [5]: 0.7

Structure (SMILES): O=C1N(Cc2ccc3ccccc3c2)[C@H](Cc2ccccc2)[C@H](O)[C@@H](O)[C@@H](Cc2ccccc2)N1Cc1ccc2ccccc2c1
- IC90 [1]: 3900 nM

Structure (SMILES): Cc1ccc(CN2C(=O)N(Cc3ccc4[nH]ncc4c3)[C@H](Cc3ccccc3)[C@H](O)[C@@H](O)[C@H]2Cc2ccccc2)cc1N
- Ki [2]: 0.05 nM
- IC90 [1]: 15 nM

Structure (SMILES): NC(=O)c1cccc(CN2C(=O)N(Cc3cccc(C(N)=O)c3)[C@H](Cc3ccccc3)[C@H](O)[C@H]2CCc2ccccc2)c1
- IC90 [1]: 35 nM

Structure (SMILES): N=C(NO)c1cccc(CN2C(=O)N(Cc3cccc(/C(N)=N/O)c3)[C@H](CCc3ccccc3)[C@@H](O)[C@H]2Cc2ccccc2)c1
- IC90 [1]: 49 nM

Structure (SMILES): Nc1ccc(CN2C(=O)N(Cc3ccc4[nH]ncc4c3)[C@H](Cc3ccccc3)[C@H](O)[C@@H](O)[C@H]2Cc2ccccc2)cc1-n1ccnn1
- Ki [2]: 0.034 nM
- IC90 [1]: 38 nM

Structure (SMILES): O=C1N(Cc2cccc(NCc3nc4ccccc4[nH]3)c2)[C@H](Cc2ccccc2)[C@H](O)[C@@H](O)[C@@H](Cc2ccccc2)N1Cc1ccc2[nH]ncc2c1
- Ki [2]: 0.016 nM
- IC90 [1]: 63 nM
- IC90 mutant/IC90 WT [4]: 1
- IC90 mutant/IC90 WT [5]: 3

Structure (SMILES): O=C(Nc1nccs1)c1cccc(CN2C(=O)N(Cc3cccc(C(=O)Nc4nccs4)c3)[C@H](Cc3ccccc3)[C@H](O)[C@@H](O)[C@H]2Cc2ccccc2)c1
- IC90 [1]: 4.2 nM

Structure (SMILES): CCNC(=O)c1cccc(CN2C(=O)N(Cc3cccc(C(=O)NCC)c3)[C@H](Cc3ccccc3)[C@H](O)[C@@H](O)[C@H]2Cc2ccccc2)c1
- IC90 [1]: 138 nM

Structure (SMILES): O=C(Nc1ccccn1)c1cccc(CN2C(=O)N(Cc3cccc(C(=O)Nc4ccccn4)c3)[C@H](Cc3ccccc3)[C@H](O)[C@@H](O)[C@H]2Cc2ccccc2)c1
- IC90 [1]: 2.8 nM

Structure (SMILES): O=C1N(Cc2cccc(Cn3ccnn3)c2)[C@H](Cc2ccccc2)[C@H](O)[C@@H](O)[C@@H](Cc2ccccc2)N1Cc1ccc2[nH]ncc2c1
- Ki [2]: 0.11 nM
- IC90 [1]: 30 nM

Structure (SMILES): O=C1N(Cc2cccc(Cn3cncn3)c2)[C@H](Cc2ccccc2)[C@H](O)[C@@H](O)[C@@H](Cc2ccccc2)N1Cc1ccc2[nH]ncc2c1
- Ki [2]: 0.054 nM
- IC90 [1]: 35 nM

Structure (SMILES): Nc1cc(CN2C(=O)N(Cc3ccc4[nH]ncc4c3)[C@H](Cc3ccccc3)[C@H](O)[C@@H](O)[C@H]2Cc2ccccc2)ccc1F
- Ki [2]: 0.018 nM
- IC90 [1]: 14 nM

Structure (SMILES): COC(=O)Cc1cccc(CN2C(=O)N(Cc3ccc4[nH]ncc4c3)[C@H](Cc3ccccc3)[C@H](O)[C@@H](O)[C@H]2Cc2ccccc2)c1
- Ki [2]: 0.11 nM
- IC90 [1]: 32 nM

Structure (SMILES): O=C1N(Cc2cccc(Cn3nccn3)c2)[C@H](Cc2ccccc2)[C@H](O)[C@@H](O)[C@@H](Cc2ccccc2)N1Cc1ccc2[nH]ncc2c1
- Ki [2]: 0.081 nM
- IC90 [1]: 32 nM

Structure (SMILES): O=C1N(Cc2cccc(CCO)c2)[C@H](Cc2ccccc2)[C@H](O)[C@@H](O)[C@@H](Cc2ccccc2)N1Cc1ccc2[nH]ncc2c1
- Ki [2]: 0.05 nM
- IC90 [1]: 17 nM

Structure (SMILES): Cc1cccc(NC(=O)c2cccc(CN3C(=O)N(Cc4ccc5[nH]ncc5c4)[C@H](Cc4ccccc4)[C@H](O)[C@@H](O)[C@H]3Cc3ccccc3)c2)n1
- Ki [2]: 0.04 nM
- IC90 [1]: 3 nM

Structure (SMILES): O=C(Cc1cccs1)c1cccc(CN2C(=O)N(Cc3ccc4[nH]ncc4c3)[C@H](Cc3ccccc3)[C@H](O)[C@@H](O)[C@H]2Cc2ccccc2)c1
- Ki [2]: 0.23 nM
- IC90 [1]: 18 nM

Structure (SMILES): O=C(Nc1ccccn1)c1cccc(CN2C(=O)N(Cc3ccc4[nH]ncc4c3)[C@H](Cc3ccccc3)[C@H](O)[C@@H](O)[C@H]2Cc2ccccc2)c1
- Ki [2]: 0.051 nM
- IC90 [1]: 5 nM

Structure (SMILES): O=C(Nc1nc2ccccc2[nH]1)c1cccc(CN2C(=O)N(Cc3cccc(C(=O)Nc4nc5ccccc5[nH]4)c3)[C@H](Cc3ccccc3)[C@H](O)[C@@H](O)[C@H]2Cc2ccccc2)c1
- IC90 [1]: 5.1 nM

Structure (SMILES): CNC(=O)c1cccc(CN2C(=O)N(Cc3cccc(C(=O)NC)c3)[C@H](Cc3ccccc3)[C@H](O)[C@@H](O)[C@H]2Cc2ccccc2)c1
- IC90 [1]: 81 nM

Structure (SMILES): O=C1N(Cc2cccc(O)c2)[C@H](Cc2ccccc2)[C@H](O)[C@@H](O)[C@@H](Cc2ccccc2)N1Cc1ccc2[nH]ncc2c1
- Ki [2]: 0.045 nM
- IC90 [1]: 36 nM

Structure (SMILES): O=C(Cn1ccnn1)c1cccc(CN2C(=O)N(Cc3ccc4[nH]ncc4c3)[C@H](Cc3ccccc3)[C@H](O)[C@@H](O)[C@H]2Cc2ccccc2)c1
- Ki [2]: 0.021 nM
- IC90 [1]: 30 nM

Structure (SMILES): O=C1N(Cc2ccc3[nH]ncc3c2)[C@H](CCc2ccccc2)[C@@H](O)[C@@H](Cc2ccccc2)N1Cc1ccc2[nH]ncc2c1
- Ki [2]: 0.023 nM
- IC90 [1]: 6 nM

Structure (SMILES): Nc1ccc(CN2C(=O)N(Cc3ccc4[nH]ncc4c3)[C@H](Cc3ccccc3)[C@H](O)[C@@H](O)[C@H]2Cc2ccccc2)cc1-n1nccn1
- Ki [2]: 0.059 nM
- IC90 [1]: 12 nM

Structure (SMILES): CN(C)c1cccc(CN2C(=O)N(Cc3ccc4[nH]ncc4c3)[C@H](Cc3ccccc3)[C@H](O)[C@@H](O)[C@H]2Cc2ccccc2)c1
- Ki [2]: 0.23 nM
- IC90 [1]: 39 nM
